Shown are actives, neighbours in structure and some others; about 4.6% of the full set was active somewhere.
NALP1 inh: blocks the NALP1 inflammasome reconstituted in yeast; S. cerevisiae NALP1/ASC/caspase-1 growth, X-gal OD620, 72 h; 0.61% of 280,000 active; inhibition, % at 10 µM; in the data active means inhibition mostly above about 24%, no sharp cut-off; inactive means mostly below about 32%
ALR inh: blocks human ALR sulfhydryl oxidase activity | inhibition, % (no concentration beside the values) | P55789 | purified ALR, DTT oxidation, H2O2 HRP-luminol luminescence | 3.8% of 290,000 active | AID 485317;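 active means mean replicate inhibition above about 79%, with every replicate also reaching it, limit read from the data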
PolyA inh: inhibitors of polyadenylation in S. cerevisiae; activity score, % at 12 µM; S. cerevisiae SKY197-pL101 polyadenylation reporter, beta-gal luminescence; efflux-impaired pdr1/pdr3 knockout yeast; score 100 = 6 SD above DMSO; 0.02% of 300,000 active;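 active means lowest replicate activity score at least 50, where 100 means six control SD above control mean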;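 further: yeast exposed to compound for 9 h at 30 °C; higher score means more reporter readthrough which indicates perturbed polyadenylation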
Arrestin-AP2 inh: inhibitors of human beta-arrestin and AP2 interaction; 0.31% of 340,000 active; FITC-arrestin peptide / GST-AP2 beads, flow cytometry; AP2 beta2 appendage carries R879A mutation; inhibition, % at 10 µM;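 active means inhibition above a set limit, near 3 SD of compounds lacking own fluorescence, cut at about 54% in these data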;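 further: plate controls were DMSO wells for no effect and 5 µM unlabelled arrestin peptide for full effect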
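test system = AP2 appendage R879A on GSH beads | buffer or medium = PBS plus Tween 20 (0.05%) and BSA (0.1%) | incubation = 12 min plus 1 h, RT | detection = bead flow cytometry, FITC channel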
Pemphigus Ab inh: inhibitors of pemphigus antibody binding to human desmoglein-3; binding (percent of control), % at 10 µM; DSG3-coupled beads, scFv-anti-DSG3-GFP binding, flow cytometry; stronger effect = lower value; P32926; 0.48% of 310,000 active;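 active means binding more than 3 SD below its plate's average and above zero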;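 further: hits lower antibody fragment binding to DSG3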
NALP3 yeast inh: inhibitors of NALP3 inflammasome in yeast | Yeast reconstituted NLRP3/ASC/caspase-1, beta-gal luminescence, 24 h | inhibition, % at 10 µM | 0.39% of 330,000 active;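 active means inhibition of 50% or more; inactive means inhibition below 50%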;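 further: plate controls were induced DMSO wells for no effect and uninduced yeast grown without galactose for full effect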
Numbers without * were called inactive; ? = inconclusive; nt = no result given.

SMILES	NALP1 inh	ALR inh	PolyA inh	Arrestin-AP2 inh	Pemphigus Ab inh	NALP3 yeast inh
CCN1CCN(c2ccc(Nc3ccnc4ccccc34)cc2)CC1	nt	nt	nt	5.9	95.5	14.0
CN(C)c1nc(N)ncc1-c1ccc(Oc2ccccc2)cc1	14.0	0.3	-21.2	48.7	78.7*	34.2
O=C(Nc1ccncc1)c1ccc2ncsc2c1	nt	98.3*	5.5	0.6	108.9	7.5
Cc1ccccc1NCCC(=O)Nc1ccc(Cl)cc1	12.0	98.5*	18.9	-4.8	111.1	23.5
CCCCCCCCCCCC(=O)N/N=C/c1ccco1	-8.2	25.6	81.8*	-7.0	97.9	11.4
COc1ccc(NC(=O)CC2Sc3ncnn3C2=O)cc1 (stereo unspecified)	94.8*	21.8	-7.3	-4.2	104.1	10.8
CCN(CCCNC(=O)Cn1cc2c(n1)CCCC2)c1cccc(C)c1	35.7	98.9*	5.5	-1.3	106.2	4.3
CN(C)c1ccc(N/C=C/C(=O)c2ccccc2)cc1	45.7	40.0	-10.9	8.5	101.3	20.0
CC[C@]12C(=O)N(C)C[C@H]([C@@H]3C(=O)N(C)C(=O)[C@@H]31)N2C(=O)c1ccc(C(C)(C)C)cc1	nt	nt	nt	4.9	99.4	nt
O=C(Nc1c(Cl)cccc1Cl)C1CCN(C(=O)c2cccs2)CC1	6.2	-6.3	1.0	-1.0	119.2	20.0
O=c1c(O)c(-c2ccccc2)oc2cc(O)cc(O)c12	nt	nt	nt	9.1	nt	40.9
COc1ccc(NC(=O)NC(C)(C(F)(F)F)C(F)(F)F)cc1	-2.4	nt	-1.7	-8.4	114.9	9.5
Cc1ccn(C(=O)c2ccc(NC(=O)C3CC3)cc2)n1	-2.9	-1.3	-10.9	17.5	73.5*	14.8
O=C(NC(=S)NCc1cccnc1)c1cc2ccccc2o1	-8.1	3.2	10.5	47.8	105.1	35.6
O=C(NCCc1ccccc1)c1ccc([N+](=O)[O-])cc1	5.7	-5.5	-3.8	3.8	108.1	23.9
O=C(Nc1ccccc1Sc1ccccc1)c1ccccc1F	nt	4.2	-40.2	-7.7	76.4	4.2
Oc1c(Br)cc(/C=N/Nc2ccc(Cl)nn2)cc1Br	5.6	nt	-7.9	1.2	?	25.1
O=C(Nc1ccc(SC(F)F)cc1)C1=COCCO1	13.1	99.3*	-14.3	-0.9	99.5	43.7
COc1ccccc1CNC(=O)CN1C(=O)NC2(CCCC2)C1=O	nt	11.4	nt	-8.7	110.5	6.7
COc1ccc(/C=C/C(=O)NC(=S)NNC(=O)c2ccco2)cc1	-48.9	85.6*	-12.3	6.2	95.6	16.5
CCc1c(O)nc(SCC(=O)Nc2cc(C)on2)n(-c2ccccc2)c1=O	8.2	96.9*	7.5	4.2	102.1	8.1
O=C(c1ccco1)N1CCN(CCOCCOc2cccc3ccccc23)CC1	-17.5	-28.4	-12.7	6.0	101.2	32.8
N#Cc1ncc(C(F)(F)F)cc1Sc1ccc(N)cc1	-1.1	82.2*	21.9	16.9	95.2	-8.0
Oc1cc2ccccc2cc1-c1n[nH]c(=S)o1	7.5	96.9*	20.3	0.6	103.7	-0.1
O=S(=O)(c1ccc(-c2csc(-c3cccnc3)n2)cc1)N1CCCCC1	-76.5	62.0	-18.9	2.7	99.3	-69.1
SMILES	NALP1 inh	ALR inh	PolyA inh	Arrestin-AP2 inh	Pemphigus Ab inh	NALP3 yeast inh
O=C(CSc1nc2nn(-c3ccccc3)c(=O)c-2c2n1CCCCC2)Nc1ccc(F)c(F)c1	nt	49.2	nt	-11.9	-12.1*	27.3
O=S(=O)(c1ccc(S(=O)(=O)N(Cc2ccccc2)Cc2ccco2)cc1)N1CCCC1	nt	94.3*	6.0	-1.2	128.3	3.1
O=C(CSc1nnc(-c2ccc(Cl)cc2Cl)n1C1CCCCC1)N1CCCC1	18.7	4.7	-1.7	-0.9	nt	5.0
CCCCCC(=O)Nc1nnn(CCC)n1	42.6*	-6.6	-7.4	19.8	100.7	-6.9
CCN(CC)C1CC(=O)N(c2cccc(C)c2)C1=O (stereo unspecified)	90.5*	nt	-9.3	nt	nt	21.7
COCCCNCCOc1ccc(C(C)(C)c2ccccc2)cc1	46.2*	-3.6	-29.8	0.2	106.1	23.3
COCCN(C(=O)COC(=O)CCOc1ccccc1)c1c(N)n(Cc2ccccc2)c(=O)[nH]c1=O	nt	nt	?	-13.8	101.0	8.3
Cc1nnc(SCC(=O)N/N=C/c2cc(Cl)c(O)c(Cl)c2)s1	nt	82.1*	19.0	9.5	99.2	-13.7

Source: PubChem
